A word on the AC50: it is the midpoint of the concentration-response curve, whichever way the signal moves.

These results are taken from PubChem BioAssay AID449757 (Broad Institute, 2010).

Each structure is given as a SMILES string. The source made the active and inactive calls.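 The calls were made as follows: active = compounds whose fitted caspase activation midpoint falls no more than tenfold above the top tested dose; inconclusive = flat fit with activity between 30 and 70 percent, or failed fit; inactive = the rest.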

In this experiment the test system is MEF Flag-A1-IRES-BIM, caspase-Glo luminescence, 3 h. As to the kind of experiment: caspase activation in A1/BIM-primed MEFs, dose response, A1 (Bcl2A1) inhibitor project, cell-based, alternate construct, luminescence (AID 449757). The procedure, abridged: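 Assay system: mouse embryonic fibroblasts primed via Flag-A1-IRES-BIM expression construct; quantity: 2500 cells per well, seeded one day before compound; medium: RPMI-1640 growth medium with 10% FBS; doses: 100 nL compound added per well by pin transfer; timing: 3-h compound at 37 °C, 30-min cooling, 1-h reagent at RT; measured by: CaspaseGlo luminescence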
For the molecule `COc1cc(CN2CCN(c3cc(C)ccc3C)CC2)ccc1O`, the AC50 is > 35 µM (inactive).

Consider `Cc1ccc(-c2nc(NC(=O)c3nn(C)cc3[N+](=O)[O-])sc2C)cc1`, for which the AC50 was 6.7 µM.

In the case of `CCOc1ccc(NC(=S)NC(=O)/C=C/c2ccc(C)cc2)c([N+](=O)[O-])c1`, the AC50 was 21 µM.

As to `COc1ccc(-c2oc(=O)c3cc(OC)c(OC)cc3c2/C=C/c2cccc([N+](=O)[O-])c2)cc1`, the AC50 is > 35 µM (inactive).

For the molecule `Cc1cc(=O)[nH]c(SCC(=O)Nc2ccc(Br)cc2)c1C#N`, the AC50 was > 35 µM (inactive).

As for `CC(C)(C)[C@H](N)C(=O)N[C@H]1CCC2C3CC=C4C[C@@H](O)CC[C@]4(C)C3CC[C@@]21C` (stereo partly drawn), the AC50 was > 35 µM (inactive).

As to `Cc1nn(Cc2c(Cl)cccc2Cl)c(C)c1NC(=O)c1cn(-c2ccccc2)nc1-c1ccccc1`, the AC50 is 19.2 µM.

With `CCOc1cc(/C=C\[N+](=O)[O-])ccc1OCC(=O)Nc1ccccc1C`, the AC50 was 6.53 µM.

Consider `CCc1ccccc1NC(=O)C(CC)Sc1nc2cc3c(cc2c(=O)n1Cc1ccco1)OCO3` (stereo not drawn), for which the AC50 is > 35 µM (inactive).

`COc1cc(-c2cc(-c3ccccc3)nc(SCC(=O)Nc3nccs3)c2C#N)cc(OC)c1OC`: the AC50 was > 35 µM (inactive).

As to `Oc1[nH]c2ccc(Br)cc2c1N=NC(=S)Nc1ccc(F)cc1`, the AC50 was > 35 µM (inactive).

In the case of `CC(C)N=c1scc(-c2ccco2)n1/N=C/c1ccc(O)c(O)c1`, the AC50 is > 35 µM (inactive).

On to `O=[N+]([O-])/C=C/c1cn(Cc2ccc(Cl)cc2)c2ccccc12`, for which the AC50 is 15.9 µM.

As for `CC(=O)Nc1ccc(NC(=O)C(=O)NCC(c2ccco2)N2CCc3ccccc32)cc1` (stereo not drawn), the AC50 is 28.9 µM.

Take `O=C(/C=C/c1ccc(F)cc1)NC(=S)Nc1ccccc1C(=O)NC1CCCCC1`: the AC50 is > 35 µM (inactive).

As to `CN1C2CCC1/C(=C/c1ccccn1)C(=O)/C2=C\c1ccccn1`, the AC50 was > 35 µM (inactive).

Take `CCc1ccc(NC(=O)c2nc(S(=O)(=O)Cc3ccccc3)ncc2Cl)cc1`: the AC50 was > 35 µM (inactive).

On to `Cc1ccc(-c2nc(NC(=O)c3nn(C)cc3[N+](=O)[O-])sc2C)cc1C`, for which the AC50 was 3.62 µM.

Turning to `O=C(CN(c1ccc(Br)cc1)S(=O)(=O)c1ccc(Cl)c([N+](=O)[O-])c1)NCCc1ccccc1`, the AC50 is > 35 µM (inactive).

`CC(C)CCN(C(=O)Cc1ccc(Cl)c(Cl)c1)c1c(N)n(Cc2ccccc2)c(=O)[nH]c1=O`: the concentration at half-maximal activity (AC50) was 16.9 µM.

With `COC(=O)c1ccc2c(=O)n(Cc3ccc4c(c3)OCO4)c(=S)[nH]c2c1`, the AC50 is > 35 µM (inactive).

Regarding `CCc1ccc(Nc2n[n+](-c3ccccc3)c(/C=C/c3ccccc3)s2)cc1`, the AC50 is 10.3 µM.

For the molecule `COc1ccc(-c2cc3ccccc3oc2=O)cc1NC(=S)NC(=O)c1ccc2c(c1)OCCO2`, the AC50 is 6.36 µM.

As for `COc1cc2cnc(-c3ccccc3)c(-c3cccc(C(F)(F)F)c3)c2cc1OC`, the AC50 was > 35 µM (inactive).

Take `O=C(Cn1c(C(F)(F)F)nc2ccccc21)N=Nc1c(O)[nH]c2ccc(Br)cc12`: the AC50 was 29.8 µM.

Consider `C=C1/C=C(\C)[C@](C)(O)C[C@H](O)CC(=O)[C@H](O)[C@@H](O)[C@H](C)C[C@H](C)OC(=O)/C(C)=C/CC/C=C/[C@@H]2O[C@H]2C[C@H](C)C1`, for which the AC50 is > 35 µM (inactive).

As for `CCOc1cc(C(=O)CSc2nnc(CNc3ccc(Cl)cc3)o2)ccc1NC(=O)CC`, the AC50 was 15.3 µM.

Regarding `CCOC(=O)c1ccc(-c2ccc(/C=N/NC(=O)CN(c3cccc(C)c3)S(C)(=O)=O)o2)cc1`, the AC50 was 36.2 µM.

`CCn1c(SCC(=O)c2ccccc2)nnc1-c1cc2cc(Br)ccc2o1`: the AC50 was > 35 µM (inactive).

Turning to `N#C/C(=C\c1ccc(OCc2ccccc2)cc1)C(=O)Nc1nc2c(s1)CCN(Cc1ccccc1)C2`, the AC50 was > 35 µM (inactive).

In the case of `Cc1ccc2c(c1)c(C1=c3ccccc3=NC1=O)c(O)n2C`, the AC50 is > 35 µM (inactive).

Turning to `CCCc1ccc(OCc2ccc(C(=O)N/N=C/c3cccc([N+](=O)[O-])c3)o2)c(OC)c1`, the AC50 was 6.57 µM.

As for `N#CC(C#N)=C1C=CC=CN1/C(=C\c1ccccc1Cl)C(=O)c1ccccc1`, the AC50 is 3.43 µM.

Take `COc1cc(SC#N)ccc1N=Cc1c(C)[nH]n(-c2ccc(C)cc2)c1=O`: the AC50 is 25.3 µM.

Turning to `Cn1c(=NC(=O)CCl)sc2ccccc21`, the AC50 was > 35 µM (inactive).

With `Cc1ccc2c(c1)C(=O)C(=O)N2Cc1ccc(Br)cc1`, the AC50 was > 35 µM (inactive).

For `N#Cc1cccnc1N1CCN(C(=O)c2cccc3c2C(=O)c2ccc(-c4ccc(Cl)c(C(F)(F)F)c4)cc2S3(=O)=O)CC1`, the AC50 was > 35 µM (inactive).

As to `CCCCC1CCC(C(=O)N(CC(C)C)c2c(N)n(Cc3ccccc3)c(=O)[nH]c2=O)CC1` (stereo not drawn), the AC50 was 8.13 µM.

For the molecule `CC(C)(C)C1CCc2onc(C(=O)Nc3cccc(O)c3)c2C1` (stereo not drawn), the AC50 is > 35 µM (inactive).

Take `CC1=CC(=O)C(C(C)C)=C/C1=N/OS(=O)(=O)c1ccccc1`: the AC50 was 6.53 µM.

As to `O=C(N/C=N/OCc1ccc(Cl)cc1Cl)NOCc1ncc(C(F)(F)F)cc1Cl`, the AC50 was > 35 µM (inactive).

As for `O=C(Nc1ccc([N+](=O)[O-])cc1)C(Cc1ccccc1)N1C(=O)c2cccc3cccc(c23)C1=O` (stereo not drawn), the AC50 was > 35 µM (inactive).

With `COC(=O)CSc1nc(N)c2c3c(sc2n1)C(c1ccccc1)SC(c1ccccc1)C3` (stereo not drawn), the AC50 was > 35 µM (inactive).

`Cc1ccc(Sc2c([N+](=O)[O-])c(=O)n(C)c3ccccc23)cc1`: the AC50 was > 35 µM (inactive).

`O=C(Nc1ccc(Cl)cc1Cl)c1cccc(N2C(=O)C=CC2=O)c1`: the AC50 was 19.1 µM.

Regarding `O=C(NC1CCCCC1)C(c1ccc(F)cc1)N(CCc1ccccc1)C(=O)CN1C(=O)c2ccccc2S1(=O)=O` (stereo not drawn), the AC50 is 7.6 µM.

As to `Cn1cc([N+](=O)[O-])c(C(=O)Nc2cc(Oc3ccccc3)cc([N+](=O)[O-])c2)n1`, the AC50 is 19.5 µM.

Consider `CCOC(=O)/C(=C\c1cccnc1)C(=O)c1cc(C(C)=O)c(Nc2ccccc2)s1`, for which the AC50 is 4.1 µM.

As to `COc1cccc(C(=O)C(C#N)=C(SC)SC)c1`, the AC50 was > 35 µM (inactive).

For `COc1ccc(NC(=O)C(=O)N/N=C\c2ccc(CNC(=O)C(=O)Nc3ccc(C)c(C)c3)o2)c(OC)c1`, the AC50 was 26.1 µM.

For `CCOc1ccc2nc(NCCNC(=O)Nc3cccc(C)c3)c(C#N)cc2c1`, the AC50 is 33.9 µM.

`CCOC(=O)/C=c1\s/c(=C\c2ccc(C(=O)OC)cc2)c(=O)n1CC(=O)Nc1ccccc1`: the AC50 is > 35 µM (inactive).

Take `CCOC(=O)/C(=C\c1ccc([N+](=O)[O-])cc1)C(=O)c1cc(C(C)=O)c(Nc2ccccc2)s1`: the AC50 was 1.81 µM.

With `O=C1/C(=C/c2ccc(N3CCOCC3)o2)SC(=Nc2ccccc2)N1CCc1c[nH]c2ccccc12`, the AC50 was > 35 µM (inactive).

For `O=C(c1ccc(COc2ccc3ccccc3c2)o1)N1N=C(C(F)F)CC1(O)C(F)F` (stereo not drawn), the AC50 is > 35 µM (inactive).

Consider `O=C(CCl)N=c1sccn1Cc1ccccc1Cl`, for which the AC50 is > 35 µM (inactive).

As for `COc1cc(/C=C2/C(=N)N3C=CSC3=NC2=O)ccc1OCCCOc1cc(C)ccc1C`, the AC50 is 16.2 µM.

In the case of `CC(=O)OC(C)(C)/C=C/C(=O)C(C)(O)C1[C@H](O)C[C@@]2(C)C3CC=C4C(CC[C@@H](O)C4(C)C)[C@]3(CO)C(=O)C[C@]12C` (stereo partly drawn), the AC50 is > 35 µM (inactive).
